Test results reported in ChEMBL document CHEMBL2417468, “4β-[4'-(1-(Aryl)ureido)benzamide]podophyllotoxins as DNA topoisomerase I and IIα inhibitors and apoptosis inducing agents” (2013).
Calls of active or inactive are those of the source. No cut-off for these calls is given here.

Experiments:
COLO 205 [1] = experiment: Cell cycle arrest in human COLO205 cells assessed as accumulation at S phase at 2 uM after 24 hrs by propidium iodide staining-based FACS flow cytometric analysis (reference value: 4.21%); format: functional
COLO 205 [2] = experiment: Cytotoxicity against human COLO205 cells assessed as cell viability at <0.5 to 1 uM after 24 hrs by MTT assay; format: functional, cell-based
In short: (§1)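 Colo-205 (RPMI, 10% FCS) and MDA-MB-231 (DMEM, 2 mM glutamax, 10% FCS, penicillin/streptomycin) seeded at 1 104 cells/well, 18 h preincubation; fresh medium with compound at 0.5, 1, 2 and 4 µM for 24 h at 37 °C; MTT 2 h, formazan solubilised, OD 570 nm; DMSO ≤0.25%, DMSO-only wells as untreated control.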

COLO 205 [3] = experiment: Induction of apoptosis in human COLO205 cells assessed as caspase-3 activation at 2 uM after 24 hrs by Western blotting analysis; format: functional, cell-based
In short: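 Colo-205 cells grown to 80% confluency, 2 µM final for 24 h; RIPA lysates with protease inhibitors, Bradford-quantified, 50 µg protein per lane on 12% SDS-PAGE, PVDF transfer, probed overnight at 4 °C for active caspase-3, β-actin as loading control, chemiluminescent detection.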

A549 = experiment: Growth inhibition of human A549 cells after 48 hrs by sulforhodamine B assay; format: functional; settings: A549, 48 h
COLO 205 [4] = experiment: Growth inhibition of human COLO205 cells after 48 hrs by sulforhodamine B assay; format: functional; settings: COLO 205, 48 h
COLO 205 [5] = experiment: Cell cycle arrest in human COLO205 cells assessed as accumulation at G0/G1 phase at 2 uM after 24 hrs by propidium iodide staining-based FACS flow cytometric analysis (reference value: 65.23%); format: functional
COLO 205 [6] = experiment: Cytotoxicity against human COLO205 cells assessed as cell viability at 2 to 4 uM after 24 hrs by MTT assay; format: functional, cell-based; in short: as §1
COLO 205 [7] = experiment: Cytotoxicity against human COLO205 cells assessed as viable cells at 2 uM after 24 hrs by trypan blue exclusion assay; format: functional, cell-based
In short: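 Colo-205 cells treated 24 h at 1, 2 and 4 µM, trypsinised, mixed with 0.4% trypan blue (10 µl per 100 µl cells), counted on haemocytometer; percentage dead cells calculated; triplicate samples.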

MDA-MB-231 [8] = experiment: Cytotoxicity against human MDA-MB-231 cells assessed as cell viability at 2 to 4 uM after 24 hrs by MTT assay; format: functional, cell-based; in short: as §1
MDA-MB-231 [9] = experiment: Cytotoxicity against human MDA-MB-231 cells assessed as cell viability at <0.5 to 1 uM after 24 hrs by MTT assay; format: functional, cell-based; in short: as §1
COLO 205 [10] = experiment: Cytotoxicity against human COLO205 cells assessed as reduction in cellular ATP level at 2 uM after 24 hrs by bioluminescence assay; format: functional, cell-based
In short: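 Colo-205 cells exposed 24 h at 2 µM, lysed in ice-cold RIPA, debris spun off at 4 °C; intracellular ATP in supernatant by luciferin-luciferase bioluminescence kit; three independent experiments, mean ± S.D., untreated control.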

[11] = Growth inhibition of human Gurav cells after 48 hrs by sulforhodamine B assay; format: functional
A2780 = experiment: Growth inhibition of human A2780 cells after 48 hrs by sulforhodamine B assay; format: functional; settings: A2780, 48 h
[12] = Growth inhibition of human DWD cells after 48 hrs by sulforhodamine B assay; format: functional
[13] = target: DNA topoisomerase 2-alpha (Homo sapiens) (UniProt P11388); experiment: Inhibition of human topoisomerase 2alpha-mediated relaxation of supercoiled pBR322 DNA at 2 uM after 30 mins by agarose gel electrophoresis
In short: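 Purified human topoisomerase IIα (4 units) with 200 ng supercoiled pBR322 and compound at 2 µM, 30 min at 30 °C in 10 mM Tris-HCl pH 7.9, 50 mM NaCl, 5 mM MgCl2, 1 mM EDTA, 1 mM ATP, 15 µg/mL BSA; EDTA-stopped; 1% agarose gel in TAE, ethidium bromide, UV visualisation.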

ZR-75-1 = experiment: Growth inhibition of human ZR-75-1 cells after 48 hrs by sulforhodamine B assay; format: functional; settings: ZR-75-1, 48 h
HOP-62 = experiment: Growth inhibition of human HOP62 cells after 48 hrs by sulforhodamine B assay; format: functional; settings: HOP-62, 48 h
COLO 205 [14] = experiment: Induction of apoptosis in human COLO205 cells assessed as DNA fragmentation at 2 to 4 uM after 24 hrs by Hoechst staining-based confocal microscopic analysis; format: functional, cell-based
In short: (§2)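 Colo-205 cells on coverslips treated 24 h at 2 and 4 µM, 4% paraformaldehyde fixed 15 min, RNase-treated 30 min at 37 °C, Hoechst-stained; nuclear morphology (fragmentation, blebbing) by confocal microscopy versus untreated cells.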

COLO 205 [15] = experiment: Induction of apoptosis in human COLO205 cells assessed as blebbing at 2 to 4 uM after 24 hrs by Hoechst staining-based confocal microscopic analysis; format: functional, cell-based; in short: as §2
SiHa = experiment: Growth inhibition of human SiHa cells after 48 hrs by sulforhodamine B assay; format: functional
[16] = target: T1, DNA topoisomerase 1 (Homo sapiens) (UniProt P11387); experiment: Inhibition of human topoisomerase 1-mediated relaxation of supercoiled pBR322 DNA at 2 uM after 30 mins by agarose gel electrophoresis
T1 sequence (whole entry): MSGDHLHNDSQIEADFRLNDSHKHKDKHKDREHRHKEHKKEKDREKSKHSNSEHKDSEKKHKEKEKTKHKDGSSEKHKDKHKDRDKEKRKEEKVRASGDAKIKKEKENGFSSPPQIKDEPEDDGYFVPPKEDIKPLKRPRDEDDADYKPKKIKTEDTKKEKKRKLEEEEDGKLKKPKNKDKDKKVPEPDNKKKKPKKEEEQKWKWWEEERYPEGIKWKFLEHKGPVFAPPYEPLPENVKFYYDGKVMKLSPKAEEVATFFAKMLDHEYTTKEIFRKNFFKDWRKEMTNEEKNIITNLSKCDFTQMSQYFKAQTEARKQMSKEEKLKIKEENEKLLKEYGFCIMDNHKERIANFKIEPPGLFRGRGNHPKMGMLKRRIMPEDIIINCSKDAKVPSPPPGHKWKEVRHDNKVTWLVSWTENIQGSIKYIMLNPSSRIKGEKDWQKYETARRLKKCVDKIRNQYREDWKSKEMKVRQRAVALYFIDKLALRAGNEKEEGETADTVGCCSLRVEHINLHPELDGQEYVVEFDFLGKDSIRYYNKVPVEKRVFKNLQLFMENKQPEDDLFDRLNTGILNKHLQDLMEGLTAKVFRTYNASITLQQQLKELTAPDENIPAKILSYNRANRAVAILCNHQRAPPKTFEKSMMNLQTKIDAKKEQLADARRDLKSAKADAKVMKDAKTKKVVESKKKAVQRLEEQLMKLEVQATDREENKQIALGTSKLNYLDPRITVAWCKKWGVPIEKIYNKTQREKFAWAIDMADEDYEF
In short: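 500 ng supercoiled pBR322 with 0.4 units recombinant human topoisomerase I, compound at 2 µM, 30 min at 37 °C in 10 mM Tris-HCl pH 7.9, 150 mM NaCl, 0.1% BSA, 1 mM spermidine, 5% glycerol; stopped with sarcosyl/dye; relaxation read on 1% agarose gel; camptothecin as reference.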

MCF7 = experiment: Growth inhibition of human MCF7 cells after 48 hrs by sulforhodamine B assay; format: functional; settings: MCF7, 48 h
COLO 205 [17] = experiment: Cell cycle arrest in human COLO205 cells assessed as accumulation at G2/M phase at 2 uM after 24 hrs by propidium iodide staining-based FACS flow cytometric analysis (reference value: 29.52%); format: functional
COLO 205 [18] = experiment: Induction of apoptosis in human COLO205 cells assessed as caspase-3 activation at 2 uM after 24 hrs by ELISA; format: functional, cell-based
In short: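 Colo-205 cells exposed 24 h at 2 µM; lysates in 2X reaction buffer with DTT plus caspase substrate, 1 h at 37 °C; fluorescence read at ex 400/em 505 nm; three independent experiments, mean ± S.D., versus untreated control.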

KB = experiment: Growth inhibition of human KB cells after 48 hrs by sulforhodamine B assay; format: functional

Sequence of DNA topoisomerase 2-alpha (Homo sapiens) (P11388 whole entry): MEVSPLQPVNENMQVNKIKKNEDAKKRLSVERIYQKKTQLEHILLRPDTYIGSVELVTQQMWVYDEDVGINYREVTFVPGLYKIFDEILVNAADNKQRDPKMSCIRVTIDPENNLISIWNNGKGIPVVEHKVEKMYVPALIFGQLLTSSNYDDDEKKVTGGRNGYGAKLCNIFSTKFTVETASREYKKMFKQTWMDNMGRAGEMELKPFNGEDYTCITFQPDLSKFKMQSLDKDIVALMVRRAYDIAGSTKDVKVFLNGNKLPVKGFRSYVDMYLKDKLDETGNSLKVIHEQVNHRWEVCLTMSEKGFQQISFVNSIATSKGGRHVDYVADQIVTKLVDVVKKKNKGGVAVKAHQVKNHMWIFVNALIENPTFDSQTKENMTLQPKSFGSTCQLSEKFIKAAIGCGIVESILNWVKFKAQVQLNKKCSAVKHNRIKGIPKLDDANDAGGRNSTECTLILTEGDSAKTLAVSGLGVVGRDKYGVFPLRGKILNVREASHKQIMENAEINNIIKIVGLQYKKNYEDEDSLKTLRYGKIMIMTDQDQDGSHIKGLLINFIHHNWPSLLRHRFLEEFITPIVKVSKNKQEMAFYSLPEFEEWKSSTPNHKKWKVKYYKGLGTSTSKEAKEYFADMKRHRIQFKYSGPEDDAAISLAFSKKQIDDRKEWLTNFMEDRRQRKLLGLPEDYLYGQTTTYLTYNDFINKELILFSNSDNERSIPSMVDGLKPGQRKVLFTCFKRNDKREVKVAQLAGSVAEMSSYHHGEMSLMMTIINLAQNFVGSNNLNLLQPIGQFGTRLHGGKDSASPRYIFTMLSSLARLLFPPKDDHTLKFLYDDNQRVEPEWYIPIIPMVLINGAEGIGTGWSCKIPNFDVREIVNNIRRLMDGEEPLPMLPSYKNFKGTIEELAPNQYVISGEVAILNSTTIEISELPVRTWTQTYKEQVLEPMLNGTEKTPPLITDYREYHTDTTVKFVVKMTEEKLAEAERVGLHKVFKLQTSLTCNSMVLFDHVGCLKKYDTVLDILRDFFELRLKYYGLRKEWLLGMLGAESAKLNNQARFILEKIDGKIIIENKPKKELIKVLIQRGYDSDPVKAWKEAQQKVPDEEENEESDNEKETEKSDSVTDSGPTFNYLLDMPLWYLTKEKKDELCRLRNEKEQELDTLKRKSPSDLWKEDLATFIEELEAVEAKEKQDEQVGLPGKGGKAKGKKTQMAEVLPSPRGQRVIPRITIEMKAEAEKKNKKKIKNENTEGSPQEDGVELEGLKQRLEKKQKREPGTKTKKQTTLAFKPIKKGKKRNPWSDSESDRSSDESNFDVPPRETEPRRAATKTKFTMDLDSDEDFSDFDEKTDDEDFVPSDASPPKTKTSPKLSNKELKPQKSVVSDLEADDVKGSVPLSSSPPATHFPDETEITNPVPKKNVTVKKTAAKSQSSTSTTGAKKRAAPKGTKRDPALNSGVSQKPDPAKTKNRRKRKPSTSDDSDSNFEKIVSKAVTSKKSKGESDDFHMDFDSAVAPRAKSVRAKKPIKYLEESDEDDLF

Compound | Percent of cells in S phase (COLO 205 [1]) [%] | Activity (COLO 205 [2]) | Activity (COLO 205 [3]) | GI50 (A549) [nM] | GI50 (COLO 205 [4]) [nM] | Activity (COLO 205 [5]) [%] | Activity (COLO 205 [6]) | Activity (COLO 205 [7]) | Activity (MDA-MB-231 [8]) | Activity (MDA-MB-231 [9]) | Activity (COLO 205 [10]) | GI50 [11] [nM] | GI50 [12] [nM] | GI50 (ZR-75-1) [nM] | GI50 (HOP-62) [nM] | Activity (COLO 205 [14]) | Activity (COLO 205 [15]) | GI50 (SiHa) | Activity (COLO 205 [17]) [%] | Activity (COLO 205 [18]) | further results
COc1cc([C@@H]2c3cc4c(cc3[C@@H](NC(=O)c3ccc(NC(=O)Nc5ccc(Cl)cc5)cc3)[C@H]3COC(=O)[C@H]23)OCO4)cc(OC)c1OC | 4.83 | inactive | Active | 2140 | 10 | 78.12 | Active | Active | Active | inactive | Active | 1970 | 100 | 130 | 170 | Active | Active | inactive | 17.06 | Active | GI50 (A2780): 2200 nM; Inhibition of relaxation (qualitative call) [13]: Active; inhibition [16]: Active; GI50 (MCF7): 110 nM; GI50 (KB): inactive
COc1cc([C@@H]2c3cc4c(cc3[C@@H](O[C@@H]3O[C@@H]5CO[C@@H](C)O[C@H]5[C@H](O)[C@H]3O)[C@H]3COC(=O)[C@H]23)OCO4)cc(OC)c1O [ETOPOSIDE] | 7.36 | inactive | Active | 3080 | 130 | 42.68 | Active | Active | Active | inactive | Active | 510 | 620 | 200 | 800 | Active | Active | 3110 nM | 49.63 | Active | GI50 (KB): 310 nM
